Screening data (PubChem BioAssay)
Only some compounds are listed: those with a hit (about 3.6% of all), similar ones and a draw of the others.
Measles CPE: compounds protecting cells from measles virus cytopathic effect, primary screen, measles RdRp inhibitor project, single point, MLSMR library, absorbance; Measles virus-infected cells, CPE protection; protection (pct of control), % at 4 µM; 1.5% of 140,000 active; AID 841, 2007; in the data active = protection mostly above about 24%, no sharp cut-off; inactive = mostly below about 26%
Yeast life ext: compounds extending yeast replicative lifespan, primary screen, S. cerevisiae, OD615. S. cerevisiae growth with nicotinamide; deaD strain in restrictive glucose medium. inhibition of the nicotinamide effect, % at 10 µM. 0.68% of 130,000 active;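 active = inhibition above a set limit, placed 3 SD over the median of all compounds, cut at about 26% in these data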;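 also: 0% = nicotinamide-treated wells and 100% = cells grown without nicotinamide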
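Test system: DeaD-strain S. cerevisiae / Buffer or medium: restrictive glucose medium / Also added: nicotinamide 1.5 mM / Doses: one concentration, 10 µM, DMSO 0.25% / Schedule: 48 h at 30 °C / Signal: OD615 measurement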
RAM network inh: inhibitors of the yeast RAM network, primary screen, dse1pr::URA3 reporter, 5-FOA selection | AID 868, 2007 | S. cerevisiae dse1pr::URA3 reporter, 5-FOA growth OD615, 2 d; analog-sensitive cbk1-as2 kinase mutant strain | 1.8% of 190,000 active | inhibition, % at 50 µM;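 active = inhibition above a set limit, 3 SD over mean compound inhibition, cut at about 8.4% in these data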;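 also: 0% = DMSO-only wells with no growth and 100% = 10 µM 1-NA-PP1 full growth; inhibition rescues growth on 5-FOA so higher OD means more RAM inhibition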
BB579 growth dn: growth inhibitors of yeast BB579 in restrictive medium, primary screen, yeast lifespan-shortening project, S. cerevisiae; 0.51% of 140,000 active; inhibition, % at 10 µM; OD615, 48 h;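 active = inhibition above a set limit, 3 SD over the mean compound inhibition, cut at about 44% in these data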
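System: DeaD yeast strain BB579; buffer or medium: CSMM-D dextrose restrictive medium; technique: OD at 615 nm; schedule: 4 h cell preincubation, 48 h compound exposure, 30 °C humidified; doses: single 10 µM dose; controls: amphotericin B 10 µg/mL, positive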
RAM 5-FOA: 5-FOA growth of efflux-deficient control yeast, dose response, counter-screen for RAM network inhibitor project, S. cerevisiae, OD615. shares compounds with RAM network inh. S. cerevisiae efflux-deficient reporter strain, 5-FOA growth OD615, 2 days. max inhibition, %. 1,200 tested, under 10 active. AID 1305, 2008; call rule not given here;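 also: plate controls were vehicle for no effect and reference inhibitor for full effect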
* = called active by the depositor.

Results for O=C(/C=C/c1cccc([N+](=O)[O-])c1)NCCSCc1ccc(Cl)cc1Cl ?
Measles CPE: 1; Yeast life ext: 3; RAM network inh: 12*; BB579 growth dn: -45; RAM 5-FOA: 3

What do the screens show for `O=C(Nc1nnc(-c2cccnc2)o1)c1cccc(Cl)c1`?
RAM network inh: -1

What do the screens show for `Cc1[nH]c2ccccc2c1/C=C/c1nc2ccccc2c(=O)n1-c1ccc([N+](=O)[O-])cc1`?
Measles CPE: 3; Yeast life ext: 4; RAM network inh: 11*; BB579 growth dn: -7; RAM 5-FOA: 4

Results for Cc1cccc(Oc2cc(NC(=O)c3ccccc3)cc([N+](=O)[O-])c2)c1 ?
Measles CPE: 7; Yeast life ext: -27; RAM network inh: 13*; BB579 growth dn: -69; RAM 5-FOA: 2

What do the screens show for `CC(C)(C)OC(=O)COc1cc(O)c2c(=O)cc(-c3ccccc3)oc2c1`?
Measles CPE: 17; Yeast life ext: 2; RAM network inh: 12*; BB579 growth dn: -5; RAM 5-FOA: 2

How did COc1cc(C2NC(=O)NC(C)=C2C(=O)OCc2ccccc2)ccc1O (configuration not stated) do in these assays?
Measles CPE: 16; RAM network inh: 3; BB579 growth dn: 8

Results for Cc1ccc(CSc2nc3ccccc3c(=O)n2Cc2ccco2)cc1 ?
Measles CPE: 23; RAM network inh: 14*; BB579 growth dn: -27; RAM 5-FOA: 4

How did COCCOC(=O)c1c(C)oc2ccc(OC(=O)COc3c(F)c(F)c(F)c(F)c3F)cc12 do in these assays?
Measles CPE: 6; Yeast life ext: -6; RAM network inh: 16*; BB579 growth dn: 10; RAM 5-FOA: 2

What do the screens show for `CCOc1cc(C2NN=C(c3ccccc3)S2)ccc1OCc1ccccc1Cl` (configuration not stated)?
Measles CPE: 5; Yeast life ext: -25; RAM network inh: 13*; BB579 growth dn: -60; RAM 5-FOA: 4

What do the screens show for `Cc1ccc(CNC(=O)Cn2nnc3ccccc3c2=O)cc1`?
RAM network inh: 3

Results for CN(Cc1ccccc1)Cc1nc2scc(-c3ccccc3)c2c(=O)[nH]1 ?
RAM network inh: 1

Results for c1ccc2c(c1)ccc1ncccc12 ?
RAM network inh: 2

What do the screens show for `CC(=O)c1ccc(NC(=S)NC2CCCC(C)C2C)cc1` (configuration not stated)?
RAM network inh: 20*; RAM 5-FOA: 2

Results for CCCSc1ccc(-c2nn(-c3ccccc3)cc2/C=C(/C#N)C(=O)NCCCOC)cc1 ?
Measles CPE: 27; Yeast life ext: 5; RAM network inh: 16*; BB579 growth dn: -15; RAM 5-FOA: 2

How did C#CCSc1nnc(-c2ccc([N+](=O)[O-])cc2)o1 do in these assays?
RAM network inh: 0

Results for Cc1cccc(C)c1NC(=O)CN(c1ccccn1)S(=O)(=O)c1ccccc1 ?
RAM network inh: 2

How did CS(=O)(=O)c1ccc(Sc2nc3ccccc3[nH]2)c([N+](=O)[O-])c1 do in these assays?
Measles CPE: 1; Yeast life ext: -18; RAM network inh: 2; BB579 growth dn: -27

Results for COc1ccc(-n2nnnc2-c2cccc(OC)c2)cc1 ?
Measles CPE: 6; Yeast life ext: -7; RAM network inh: 0; BB579 growth dn: -19

How did Cc1ccc(-n2nnc3c(=O)n(CC(=O)N4CCCC4)cnc32)cc1 do in these assays?
Measles CPE: 10; Yeast life ext: -13; RAM network inh: 0; BB579 growth dn: -41

What do the screens show for `CCN(CC)c1nc(SCCOC(=O)Nc2ccccc2)nc(N(CC)CC)n1`?
Measles CPE: 14; RAM network inh: 18*; BB579 growth dn: -41; RAM 5-FOA: 8

What do the screens show for `CC(C)CC1=NN2C(=N)/C(=C\c3coc4ccccc4c3=O)C(=O)N=C2S1`?
RAM network inh: 14*; RAM 5-FOA: 2
